Only some compounds are listed: those with a hit (about 2.7% of all), similar ones and a draw of the others.
CSN inh: CSN deneddylation inhibition | Q92905 | Purified CSN, SCF-Nedd8-OG deneddylation, fluorescence polarization | inhibition, % at 12.5 µM | 360,000 compounds, 0.38% hits | AID 651999;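 active = pattern-corrected inhibition above about 35%, with an unprinted fluorescence ratio check between 0.5 and 1.5, limit read from the data, passing the limit was not always enough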;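 also: 0% = enzyme with substrate and 100% = substrate without enzyme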
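Test system: purified human Csn5 enzyme expressed in HEK293T cells. Amount: 0.24 nM enzyme. Reagent: SCFSkp2-Nedd8OG substrate at 10 nM final. Schedule: 90 min incubation of compound, enzyme and substrate at room temperature. Detection: fluorescence polarization. Read-out: % inhibition of substrate cleavage by Csn5.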
Rpn11 block: Rpn11 (human) deubiquitinase inhibition; O00487; human 26S proteasome, Ub4-pepOG fluorescence polarization; 20S core pre-blocked with epoxomicin; inhibition, % at 20 µM; 360,000 compounds, 0.59% hits; AID 588493;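 active = inhibition at 20 µM, scaled to each plate's controls, above about 33%, limit read from the data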
Target sequence (O00487 whole entry, looked up): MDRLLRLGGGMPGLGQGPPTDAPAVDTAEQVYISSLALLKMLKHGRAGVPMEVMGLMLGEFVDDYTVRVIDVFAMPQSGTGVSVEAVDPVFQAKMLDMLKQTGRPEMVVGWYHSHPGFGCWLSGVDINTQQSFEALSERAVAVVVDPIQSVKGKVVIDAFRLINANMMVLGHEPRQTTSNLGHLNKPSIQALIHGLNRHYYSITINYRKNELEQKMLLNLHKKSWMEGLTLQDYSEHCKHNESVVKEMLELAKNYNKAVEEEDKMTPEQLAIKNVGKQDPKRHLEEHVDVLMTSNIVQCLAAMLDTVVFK
NadD inh: blocks S. aureus nicotinate mononucleotide adenylyltransferase; purified NadD enzyme, colorimetric absorbance read-out; inhibition, % at 20 µM; 360,000 compounds, 0.78% hits; AID 602399; in the data active = inhibition above about 26%
HNF4A DNA FP: change in binding of human HNF4 alpha to DNA. 360,000 compounds, 0.3% hits. AID 1224865. P41235. HNF4a-FITC DNA binding, fluorescence polarization, 1 h. activity change, % at 10 µM; in the data active = activity change above about 30%, passing the limit was not always enough
PP1 inh: counter-screen for PP5 inhibitors: inhibitors of human PP1-alpha | P62136 | purified PP1alpha, OMFP fluorescence | inhibition, % at 6.7 µM | 320,000 compounds, 0.9% hits;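 active = inhibition above the mean inhibition of all tested compounds plus 3 SD, computed separately for each screening campaign, cut at about 15% in these data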
Target sequence (P62136 whole entry, looked up): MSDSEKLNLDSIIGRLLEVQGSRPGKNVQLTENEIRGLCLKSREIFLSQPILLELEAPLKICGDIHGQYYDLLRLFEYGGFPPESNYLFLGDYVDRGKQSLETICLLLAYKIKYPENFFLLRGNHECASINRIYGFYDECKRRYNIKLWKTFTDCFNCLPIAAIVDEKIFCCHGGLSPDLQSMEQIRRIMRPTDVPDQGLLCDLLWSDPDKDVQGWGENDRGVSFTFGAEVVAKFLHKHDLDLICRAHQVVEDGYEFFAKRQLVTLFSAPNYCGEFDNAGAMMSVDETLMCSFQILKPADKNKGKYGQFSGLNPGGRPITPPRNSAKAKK
TPT1 inh: blocks Candida albicans tRNA 2'-phosphotransferase; inhibition, % at 5 µM; recombinant caTPT1, FP RNA substrate dephosphorylation; 300,000 compounds, 0.81% hits;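 active = inhibition above the mean of all tested compounds plus 3 SD, set per screening campaign, cut at about 24% in these data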;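 also: plate controls were DMSO alone for no effect and ferristatin control at 100 nM for full effect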
PP1 confirm: human PP1 phosphatase inhibition, confirmation; shares compounds with PP1 inh; purified PP1alpha, OMFP substrate fluorescence; inhibition, % at 6.7 µM; 1,900 compounds, 52% hits;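 active = mean PP1 inhibition above a set limit taken from the earlier primary screen, cut at about 15% in these data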
PP5 inh counter: inhibits human PP5 phosphatase in PP1 counter-screen | shares compounds with PP1 inh | purified PP5c, OMFP fluorescence | inhibition, % at 6.7 µM | 1,900 compounds, 4% hits | AID 2360;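 active = mean PP5 inhibition over triplicate wells above about 9.5% taken from the earlier PP1 screen, limit read from the data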
Starred values were filed as active, the others as inactive; nt = not tested or not shown.

SMILES | CSN inh | Rpn11 block | NadD inh | HNF4A DNA FP | PP1 inh | TPT1 inh | PP1 confirm | PP5 inh counter
Cc1ccc2nc(-c3ccc(NC(=O)COC(=O)c4ccco4)cc3)sc2c1 | -2 | 8 | -2 | -1 | 3 | 1 | nt | nt
CC1CC(C)CN(S(=O)(=O)c2ccc(C(=O)Nc3nnc(C4CC4)o3)cc2)C1 (centres undefined) | -1 | -4 | 9 | 1 | 19* | -7 | 27* | -2
COC(=O)C1=C(CSc2nc3c(cc2C#N)CN(C)CC3)OC(N)=C(C#N)C1c1ccc(F)cc1 (centres undefined) | -12 | -19 | 21 | -3 | 18* | 5 | 5 | 5
COC(=O)CCC(=O)OC1(C)C(=O)C2=CN(c3ccccc3)C(c3ccc(OC)cc3)=CC2=C(Br)C1=O (centres undefined) | 6 | 15 | 11 | 7 | 22* | 10 | 12 | 25*
CCOC(=O)N1CCN(S(=O)(=O)c2ccc(C(=O)NNc3nc4c(C)cc(C)cc4s3)cc2)CC1 | 2 | 12 | 15 | -3 | 31* | -6 | 19* | -2
Oc1c(C(c2ccccc2Cl)N2CCCC2)ccc2cccnc12 (centres undefined) | -1 | 25 | 4 | 1 | 21* | -1 | 11 | 0
O=C(NCCCCCCNC(=O)c1ccncc1)c1ccncc1 | 5 | -3 | 5 | -3 | 1 | -1 | nt | nt
COC(=O)CN1C(=O)N/C(=C/c2ccc(OC)cc2)C1=O | -2 | 8 | -6 | -6 | -3 | -2 | nt | nt
O=C(Nc1cc([N+](=O)[O-])ccc1O)c1cccc([N+](=O)[O-])c1 | 0 | -2 | -2 | 4 | 4 | -1 | nt | nt
CC(=O)C1=C(O)C(=O)N(c2cccc(Br)c2)C1c1ccc(Br)cc1 (centres undefined) | 1 | 3 | 6 | 0 | 29* | 0 | 25* | -3
CCC(=O)N1c2ccc(S(=O)(=O)NC3CCCCC3)cc2CC1C (centres undefined) | 2 | 3 | -3 | 0 | -2 | -3 | nt | nt
Cc1ccc(NC(=O)NN2CCN(C)CC2)cc1C | -3 | 6 | -2 | -1 | nt | nt | nt | nt
O=C(NCCC(=O)N1CCN(S(=O)(=O)c2ccc(Cl)cc2)CC1)Nc1ccccc1 | 0 | -2 | 5 | 3 | nt | nt | nt | nt
Cc1ccc(-n2c(O)c(/C=N/NC(=O)C3COc4ccccc4O3)c3ccccc3c2=O)cc1 (centres undefined) | 7 | 12 | 23 | 5 | 19* | 13 | 27* | -2
Cc1ccc(-n2nc(-c3ccco3)cc2C(=O)O)cc1 | 38* | 25 | 4 | -45 | 20* | 2 | 17* | -10
CCOC(=O)N1CCN(S(=O)(=O)c2ccc(C(=O)NNc3nc4c(C)cccc4s3)cc2)CC1 | 5 | 16 | 14 | 1 | 5 | 3 | nt | nt
COc1nc(-c2ccc(C)cc2)ccc1-c1noc(-c2cccnc2)n1 | 5 | 13 | 2 | 11 | 0 | 1 | nt | nt
O=C(Nc1ccc2nn(-c3ccccc3)nc2c1)c1ccc2c(c1)OCCO2 | 0 | 6 | -7 | 0 | 3 | 2 | nt | nt
Cc1cc2ccccn2c1C(C[N+](=O)[O-])c1ccc(N(C)C)cc1 (centres undefined) | 2 | -1 | 12 | 3 | 20* | 12 | 4 | 9.8*
O=C(O)c1cc(-c2ccccc2)n(-c2ccccc2)n1 | -4 | 10 | 9 | -1 | 24* | 3 | 28* | -3
COC(=O)c1c(NC(C)=O)sc2c1CCCC2 | -4 | -2 | 0 | -2 | 4 | -4 | nt | nt
Clc1ccc(C2[C@H]3CN(Cc4cccnc4)[C@H](c4ccccc4)C34CC2(c2ccccc2)C4)cn1 (some centres undefined) | nt | nt | nt | nt | 21* | 2 | 17* | 1
C/C(=N\NC(=O)CNC(=O)c1ccccc1Br)c1ccco1 | 1 | -4 | -6 | 4 | -6 | -7 | nt | nt
Cc1ccc(C)n1-c1ccc(-c2nnco2)cc1 | 4 | 1 | 21 | 4 | 24* | 5 | 1 | -3
COc1ccccc1NC(=O)COC(=O)CCC(=O)c1cccs1 | 4 | -11 | 1 | 1 | nt | nt | nt | nt
SMILES | CSN inh | Rpn11 block | NadD inh | HNF4A DNA FP | PP1 inh | TPT1 inh | PP1 confirm | PP5 inh counter
O=C(OCC(=O)N1CCc2ccccc2C1)c1ccc(O)cc1 | -1 | 0 | -9 | 5 | nt | nt | nt | nt
COc1ccc(-n2c(Cn3c(=O)sc4ccccc43)nnc2SCC(=O)N2CCCCC2)cc1 | -7 | -3 | 8 | 0 | -4 | 1 | nt | nt
COc1ccc(NC(=O)CSc2nc(O)cc(=O)n2-c2ccc(OC)cc2)cc1 | 3 | 6 | -2 | -1 | 19* | 0 | -4 | -7
O=C(CSCC(=O)N1CCN(c2ccccc2)CC1)Nc1nc(-c2ccc(Cl)s2)cs1 | 1 | 4 | 11 | 3 | 27* | -5 | 5 | 0
COc1ccc(Nc2nc(N3CCCCC3)c3ccccc3n2)cc1 | 2 | 4 | 4 | 0 | 21* | -3 | 3 | 3
CCN(CC)C1Oc2cc3c(cc2C(c2cc(OC)c(OC)c(OC)c2)C1C)OCO3 (centres undefined) | -4 | 0 | -5 | -6 | nt | nt | nt | nt
COc1cccc(/C=C/C(=O)OCC(=O)c2ccc3c(c2)NC(=O)CO3)c1 | 28 | -2 | 16 | 10 | 33* | nt | 28* | -3
Cc1ccc2nc(-c3ccc(SCC(=O)Nc4ccc5c(c4)OCCO5)nc3)[nH]c2c1 | 1 | 3 | 16 | 4 | 7 | 1 | nt | nt
CC1(c2ccc(Cl)cc2)NC(=O)N(CC(=O)Nc2ccc(N3CCCCC3)cc2)C1=O (centres undefined) | -3 | -3 | 3 | 5 | 39* | 2 | 4 | -2
O=C(O)c1cc(-c2ccccc2)n(-c2ccc(Cl)cc2)n1 | 2 | 7 | 2 | 0 | 24* | -2 | 31* | 2
NC(=O)CC(NC(=O)Cc1ccc(Cl)cc1)c1ccc(N2CCC(Cc3ccccc3)CC2)c([N+](=O)[O-])c1 (centres undefined) | -2 | 0 | 1 | 1 | 22* | -1 | 3 | 0
Cc1c(NC(=O)c2cccnc2C(=O)O)cccc1C(=O)O | -2 | 1 | -1 | -2 | 25* | -2 | 0 | 3
COC1OC(COC(=O)c2ccccc2)C(OC(=O)c2ccccc2)C1OC(=O)c1ccccc1 (centres undefined) | 1 | 0 | -8 | 3 | 2 | 4 | nt | nt
CCC(=O)N/N=C/c1ccc(-c2ccc([N+](=O)[O-])cc2)o1 | 2 | 1 | -7 | -10 | 3 | 9 | nt | nt
COC(=O)c1ccccc1NC(=O)c1ccc(COc2cccc3ccccc23)o1 | 1 | 14 | 6 | 3 | 25* | 1 | 19* | -1

Source: PubChem BioAssay
